An excerpt weighted towards active compounds, which were near 3.9% of everything screened.
CHRM1 agonist: human M1 muscarinic receptor agonism; P11229; CHO-K1 hM1, Fluo-8 calcium fluorescence, agonist mode; 0% DMSO, 100% acetylcholine EC100; activation, % at 3 µM; 0.33% of 360,000 active;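 active = activation above the run's mean compound activation plus 3 SD, cut at about 16% in these data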;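 also: peak over basal fluorescence ratio within a 140 s kinetic read after compound addition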
CHRM1 PAM: positive allosteric modulators of human M1 muscarinic receptor; P11229; CHO-K1 hM1, Fluo-8 calcium fluorescence, ACh EC20; 0% = ACh EC20, 100% = maximal ACh; activation, % at 3 µM; 0.088% of 360,000 active; in the data active = activation above about 19%, passing the limit was not always enough
HTR2A ag: activates the mouse 5-HT2A serotonin receptor; P35363; CHO-K1 mHTR2A beta-arrestin complementation, luminescence; percent of 30 µM serotonin response; activation, % at 7.6 µM; 0.66% of 360,000 active;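 active = activation above a run cutoff, the mean activation of all tested compounds plus 3 SD, cut at about 14% in these data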;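 also: 0% = plate median of compound wells and 100% = 30 µM serotonin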
TAAR1 antagonist: human TAAR1 antagonism; Q96RJ0; CHO RD-HGA16 TAAR1, Fluo-8 calcium fluorescence, antagonist; inhibition, % at 3 µM; 1.5% of 360,000 active; AID 624466;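 active = inhibition above a per-plate cutoff, the mean inhibition of test compounds on that plate plus 3 SD, cut at about 49% in these data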;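 also: 0% = DMSO plus EC80 beta-PEA response and 100% = DMSO alone without agonist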
Target sequence (Q96RJ0 whole entry, looked up): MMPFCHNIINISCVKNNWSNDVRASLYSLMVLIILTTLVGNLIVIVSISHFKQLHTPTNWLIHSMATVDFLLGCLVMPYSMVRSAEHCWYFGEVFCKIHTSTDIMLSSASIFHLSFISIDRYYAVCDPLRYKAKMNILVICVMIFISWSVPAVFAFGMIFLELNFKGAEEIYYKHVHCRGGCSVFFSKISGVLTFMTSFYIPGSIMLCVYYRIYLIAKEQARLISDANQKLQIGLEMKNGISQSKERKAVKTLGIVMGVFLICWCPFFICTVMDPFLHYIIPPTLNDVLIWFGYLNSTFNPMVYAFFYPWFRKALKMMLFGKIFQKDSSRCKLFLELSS
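System: CHO RD-HGA16 cells bearing hTAAR1. Reagent: EC80 β-phenethylamine stimulus. Schedule: seeding 17-24 h prior, 75-min 37 °C, 30-min RT dye loading. Signal: Fluo-8 intracellular calcium dye fluorescence, real-time kinetic reads. Read-out: % inhibition from peak post-agonist over basal fluorescence ratio. Benchmarks: vehicle wells and EC80 agonist wells. Replicates: n of 1.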
TAAR1 ag: human TAAR1 agonism | Q96RJ0 | CHO RD-HGA16 TAAR1, Fluo-8 calcium fluorescence; vehicle wells 0%, saturating PEA agonist 100% | activation, % at 3 µM | 0.99% of 360,000 active;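 active = activation above the mean activation of all test compounds in the run plus 3 SD, cut at about 38% in these data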
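System: CHO-derived RD-HGA16 cells with stable Gα16 and human TAAR1 / Times: 17-24 h plating, Fluo-8 75 min 37 °C, 30 min RT / Technique: calcium-sensitive Fluo-8 signal, excitation 470-495, emission 515-575 nm / Measure: % activation relative to PEA EC100 response / Benchmarks: DMSO and PEA EC100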
M1 antag: human CHRM1 antagonism; P11229; CHO-K1 hM1, Fluo-8 calcium fluorescence, ACh EC80 antagonist; inhibition, % at 3 µM; 1.3% of 360,000 active;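 active = percent inhibition above its own plate's cutoff, namely the mean of that plate's compound wells plus 3 SD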;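 also: peak over basal fluorescence ratio during 140 s after agonist addition; 0% = ACh EC80 plus DMSO and 100% = DMSO alone without agonist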
The depositor's hits bear a star.

What do the screens show for `O=C1c2ccccc2[C@@H]2C[C@@H](O)[C@H](Nc3cccc4ccccc34)CCN12`?
CHRM1 agonist: -3; CHRM1 PAM: -14; HTR2A ag: -5; TAAR1 antagonist: 2; TAAR1 ag: 1; M1 antag: 25*

What do the screens show for `CCN1C/C(=C/c2ccc(OC)c(O)c2)C(=O)/C(=C/c2ccc(OC)c(O)c2)C1`?
CHRM1 agonist: 0; CHRM1 PAM: -1; HTR2A ag: 1; TAAR1 antagonist: 2; TAAR1 ag: 4; M1 antag: 14

How did O=S(=O)(c1ccccc1Br)N(CC(O)COCc1ccccc1)C1CC1 (stereo unspecified) do in these assays?
CHRM1 agonist: -3; CHRM1 PAM: 4; HTR2A ag: 4; TAAR1 antagonist: -17; TAAR1 ag: -1; M1 antag: -6

What do the screens show for `COc1cc2[nH]c(=O)n(CCCC(=O)N3CC=C(c4ccccc4)CC3)c(=O)c2cc1OC`?
CHRM1 agonist: -4; CHRM1 PAM: -8; HTR2A ag: -2; TAAR1 antagonist: 11; TAAR1 ag: 3; M1 antag: 32*

What do the screens show for `O=C(NCC(=O)N1CCN(C/C=C/c2ccccc2)CC1)c1ccc(Br)cc1`?
CHRM1 agonist: 18*; CHRM1 PAM: -15; HTR2A ag: -8; TAAR1 antagonist: -14; TAAR1 ag: 9; M1 antag: 33*

Results for CC[C@@H](C)[C@@H]1CN([C@@H](C)CN2CCC[C@H]2CN2C(N)=NC[C@@H]2Cc2ccccc2)C(=N)N1CCc1ccc(Cl)c(Cl)c1 ?
CHRM1 agonist: -8; CHRM1 PAM: -32; HTR2A ag: -9; M1 antag: 49*

How did CC(=O)Nc1ccc(NC(=O)c2csc([C@@H]3C[C@H](O)[C@@H](CO)O3)n2)cc1 do in these assays?
CHRM1 agonist: -1; CHRM1 PAM: 2; HTR2A ag: 0; TAAR1 antagonist: 7; TAAR1 ag: 1; M1 antag: -3

How did Cc1cc(-c2nnc3n2N=C(c2ccc(-c4ccccc4)cc2)CS3)n[nH]1 do in these assays?
CHRM1 agonist: 5; CHRM1 PAM: -2; HTR2A ag: -4; TAAR1 antagonist: 36; TAAR1 ag: 45*; M1 antag: -3

What do the screens show for `O=C1NC(c2ccc3c(c2)OCO3)c2c(-c3ccccc3)n[nH]c21` (stereo unspecified)?
TAAR1 antagonist: -6; TAAR1 ag: 4

What do the screens show for `O=C(CCN1CCN(c2ccc([N+](=O)[O-])cc2)CC1)c1ccc(Cl)cc1`?
CHRM1 agonist: -4; CHRM1 PAM: -19; HTR2A ag: 11; TAAR1 antagonist: 26; TAAR1 ag: 5; M1 antag: 38*

What do the screens show for `CCn1c(=NC(=O)C2COc3ccccc3O2)sc2c(OC)ccc(OC)c21` (stereo unspecified)?
CHRM1 agonist: -3; CHRM1 PAM: -5; HTR2A ag: 2; TAAR1 antagonist: 26; TAAR1 ag: 5; M1 antag: 17

How did CC1=C/C(=C\C=C(C#N)C#N)N(C)c2ccccc21 do in these assays?
CHRM1 agonist: 22*; CHRM1 PAM: -6; HTR2A ag: -7; TAAR1 antagonist: 17; TAAR1 ag: 20; M1 antag: 11

What do the screens show for `CN(C)CCOc1ccc2c(c1)Sc1ccccc1CC2=O`?
CHRM1 agonist: 10; CHRM1 PAM: -6; HTR2A ag: -4; TAAR1 antagonist: 4; TAAR1 ag: 1; M1 antag: 9

How did CCc1cccc(OCC(=O)Nc2ccc(C)c(S(=O)(=O)N3CCCCCC3)c2)c1 do in these assays?
CHRM1 agonist: 0; CHRM1 PAM: -11; HTR2A ag: 6; TAAR1 antagonist: 50*; TAAR1 ag: 4; M1 antag: 46*

What do the screens show for `CSc1nccc(NC(=O)c2cccc(Br)c2)n1`?
CHRM1 agonist: 2; CHRM1 PAM: 5; HTR2A ag: -3; TAAR1 antagonist: 8; TAAR1 ag: 48*; M1 antag: -10

How did C[C@H](CO)N1C[C@H](C)[C@@H](CN(C)Cc2ccc(C(=O)O)cc2)OCCCC[C@H](C)Oc2ccc(NC(=O)CCC(F)(F)F)cc2C1=O do in these assays?
TAAR1 antagonist: -9; TAAR1 ag: 1

What do the screens show for `COc1cccc2c1cc1c(=O)n(CC(=O)NCc3ccccn3)nc(C)n12`?
CHRM1 agonist: 1; CHRM1 PAM: 6; HTR2A ag: 2; M1 antag: -3

How did CCn1c(SCc2nc3ccccc3c(=O)[nH]2)nnc1-c1cccnc1 do in these assays?
CHRM1 agonist: -3; CHRM1 PAM: 9; HTR2A ag: -2; TAAR1 antagonist: 2; TAAR1 ag: 8; M1 antag: -8

How did CN(C)C(C)(C)C#CC(O)(c1ccccc1)c1ccccc1 do in these assays?
CHRM1 agonist: -6; CHRM1 PAM: -24; HTR2A ag: 0; TAAR1 antagonist: -1; TAAR1 ag: 4; M1 antag: 100*

How did CCN(C[C@H]1N[C@@](Cc2ccccc2)(C(=O)OC)[C@H]2C(=O)N(C)C(=O)[C@@H]12)S(=O)(=O)c1ccc(OC)cc1 do in these assays?
CHRM1 agonist: -3; CHRM1 PAM: -2; HTR2A ag: -1; TAAR1 antagonist: 15; TAAR1 ag: 12; M1 antag: -6

Results for CCN(CC)CCNC(=O)c1ccc(NC(=O)c2cccc(S(=O)(=O)N(C)C3CCCCC3)c2)cc1 ?
CHRM1 agonist: -8; CHRM1 PAM: -30; HTR2A ag: -8; TAAR1 antagonist: -11; TAAR1 ag: 7; M1 antag: 100*

How did COc1ccc(-n2c(O)c(/C=N/NS(=O)(=O)c3cc(C)ccc3C)c3ccccc3c2=O)cc1OC do in these assays?
CHRM1 agonist: 4; CHRM1 PAM: 2; HTR2A ag: 2; TAAR1 antagonist: 50*; TAAR1 ag: 42*; M1 antag: -3

How did Cc1ccc(-n2nnc(-c3cccnc3Cl)n2)cc1 do in these assays?
CHRM1 agonist: -6; CHRM1 PAM: 3; HTR2A ag: -4; TAAR1 antagonist: -7; TAAR1 ag: 5; M1 antag: 1

What do the screens show for `CCOc1ccc(NC(=O)CN(C)C(=O)c2c(C)nn(-c3ccc(F)cc3)c2Cl)cc1OCC`?
CHRM1 agonist: -5; CHRM1 PAM: 15; HTR2A ag: -1; TAAR1 antagonist: -34; TAAR1 ag: -1; M1 antag: -16

What do the screens show for `Cc1c(C(=O)N2CCN(S(=O)(=O)c3ccccc3F)CC2)oc2c(Cl)cccc12`?
CHRM1 agonist: 16*; CHRM1 PAM: 20; HTR2A ag: 1; TAAR1 antagonist: 42; TAAR1 ag: 3; M1 antag: 1

Results for FC(F)(F)c1ccccc1CN1CCCc2nc(-c3ccc(Br)cc3)ccc21 ?
TAAR1 antagonist: -28; TAAR1 ag: -1
